This excerpt belongs to a sample that is enriched for hits.
A1 apoptosis 2: A1 inhibition read as caspase activation; MEF A1-2A-BIM cells, caspase-Glo luminescence, 3 h; percent of clofoctol response, DMSO zero; caspase activation, % (no concentration beside the values); 24,000 tested, under 10 active; in the data active = caspase activation above about 5.9%
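Test system – A1-2A-BIM-expressing MEF cells · Input – 2500 cells/well · Medium – RPMI-1640 growth medium with 10% FBS · Compound dosing – 50 nL pinned compound · Timing – 3 h compound exposure at 37 °C · Technique – Caspase-Glo luminescence (DEVD substrate) · Evaluation – Caspase-3/7 activity from luminescence increase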
T cruzi HTS: intracellular Trypanosoma cruzi inhibition. actives 4.9% (n = 22,000). intracellular Trypanosoma cruzi in host cells, plate reader. AID 651903. activity score (inhibition), % at 5.01 µM; in the data active = activity score above about 55%;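 note: parasites and compound incubated about four days before reading; 0% = median of neutral control wells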
INS-1E ATP HTS: rescue of cytokine-induced death in INS-1E beta cells; AID 488910; actives 0.1% (n = 20,000); INS-1E cytokine-induced death, ATP luminescence, 48 h; normalised: neutral wells 0, positive control 100; protection from cytokine-induced ATP loss, % at 10 µM;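 active = mean replicate protection from cytokine-induced ATP loss at least 50% and at least 75% of replicates each reaching 50%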
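assay system = INS-1E rat insulinoma cells | amount = 8000 cells per well | medium = phenol-red-free RPMI with 5% fetal bovine serum | doses = one compound concentration, pin transfer | timing = 48 h cytokine plus compound treatment, 10 min reagent incubation | also added = IL-1β, TNF-α and IFN-γ cytokine mix | signal = CellTiter-Glo luminescence measuring cellular ATP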
Starred values were filed as active, the others as inactive.

Cc1noc(C)c1S(=O)(=O)Nc1ccc2c(c1)C(=O)N([C@@H](C)CO)C[C@@H](C)[C@H](CN(C)C(=O)Nc1ccc(C(F)(F)F)cc1)OCCCC[C@H](C)O2 was read as A1 apoptosis 2 0.
`C=CCOC(=O)[C@H]1[C@@H]2C(=O)O[C@@H](c3ccccc3)[C@@H](c3ccccc3)N2[C@@H](c2ccc(OCCOC(=O)[C@@H]3C[C@@H]4C(=O)NCC(=O)N4[C@@H]3c3ccc(O)cc3)cc2)[C@]12C(=O)Nc1ccccc12` gave A1 apoptosis 2 1.
`C[C@H](CO)N1C[C@H](C)[C@@H](CN(C)S(=O)(=O)c2ccc(F)cc2)Oc2ccc(NS(=O)(=O)c3ccc(F)cc3)cc2C1=O` gave T cruzi HTS -3.
`COC(=O)CCCCCCC(=O)N/N=C/c1c(F)c(F)c(F)c(F)c1F` gave T cruzi HTS -11 and INS-1E ATP HTS 17.
C[C@H]1CN([C@@H](C)CO)C(=O)c2cccc(NC(=O)Nc3ccc(F)cc3)c2O[C@@H]1CN(C)Cc1ccc(-c2ccccc2)cc1 was read as A1 apoptosis 2 -2, T cruzi HTS -14 and INS-1E ATP HTS -34.
Screening COCC1=C([C@H](O)CCc2ccccc2)[C@H](CO)[C@@H]2C(=O)N(Cc3ccccc3)C(=O)[C@@H]2C1 returned A1 apoptosis 2 -1.
C[C@H]1CN([C@@H](C)CO)C(=O)c2cccc(NC(=O)c3nc4ccccc4s3)c2O[C@H]1CN(C)Cc1ccc(C(=O)Nc2ccccc2N)cc1 was read as A1 apoptosis 2 1, T cruzi HTS 79* and INS-1E ATP HTS -10.
For COc1ccc(S(=O)(=O)Nc2ccc3c(c2)CC(=O)N([C@@H](C)CO)C[C@H](C)[C@H](CN(C)Cc2ccc(C(F)(F)F)cc2)O3)cc1 the results were A1 apoptosis 2 1, T cruzi HTS 47 and INS-1E ATP HTS -32.
`C[C@H](CO)N1C[C@H](C)[C@H](CN(C)S(=O)(=O)c2cccs2)Oc2c(NC(=O)c3nc4ccccc4s3)cccc2C1=O` gave A1 apoptosis 2 0, T cruzi HTS 76* and INS-1E ATP HTS -16.
`C[C@H](CO)N1C[C@H](C)[C@H](CN(C)CC2CC2)Oc2c(NC(=O)CCCCCC(=O)Nc3ccccc3N)cccc2C1=O` gave A1 apoptosis 2 0, T cruzi HTS 10 and INS-1E ATP HTS 9.
`C[C@H]1CN([C@@H](C)CO)C(=O)Cc2cc(NC(=O)Cc3ccccc3)ccc2O[C@H]1CN(C)Cc1ccc(-c2ccccc2)cc1` gave A1 apoptosis 2 1, T cruzi HTS 47 and INS-1E ATP HTS -15.
`C[C@@H]1CN([C@@H](C)CO)C(=O)Cc2cc(NC(=O)c3ccncc3)ccc2O[C@@H]1CN(C)Cc1ccccc1` gave T cruzi HTS 0 and INS-1E ATP HTS 1.
For C[C@@H]1CN([C@@H](C)CO)C(=O)Cc2cc(N(C)C)ccc2O[C@@H]1CN(C)Cc1ccc(C(F)(F)F)cc1 the results were A1 apoptosis 2 1, T cruzi HTS -18 and INS-1E ATP HTS -5.
C[C@@H]1CN([C@@H](C)CO)C(=O)Cc2cc(NC(=O)Nc3cccc4ccccc34)ccc2O[C@@H]1CN(C)Cc1ccccc1 was read as T cruzi HTS 67* and INS-1E ATP HTS -22.
C[C@@H]1CN([C@H](C)CO)C(=O)Cc2cc(NC(=O)Nc3cccc4ccccc34)ccc2O[C@@H]1CN(C)Cc1ccc(Cl)c(Cl)c1 was read as T cruzi HTS 68* and INS-1E ATP HTS -22.
Screening C[C@@H]1CN([C@@H](C)CO)C(=O)c2cccc(NC(=O)Nc3ccc(C(F)(F)F)cc3)c2O[C@@H]1CN(C)Cc1ccc(Oc2ccccc2)cc1 returned T cruzi HTS 87* and INS-1E ATP HTS -92.
C[C@@H]1CN([C@@H](C)CO)C(=O)Cc2cc(NC(=O)Nc3ccc(C(F)(F)F)cc3)ccc2O[C@@H]1CN(C)S(=O)(=O)c1ccc(F)cc1 was read as T cruzi HTS 81* and INS-1E ATP HTS -4.
`C[C@@H]1CN([C@H](C)CO)C(=O)Cc2cc(NS(=O)(=O)c3ccc(F)cc3)ccc2O[C@@H]1CN(C)Cc1ccc(Cl)c(Cl)c1` gave T cruzi HTS 63* and INS-1E ATP HTS -34.
For C[C@@H]1CN([C@@H](C)CO)C(=O)Cc2cc(NS(=O)(=O)c3ccc(Cl)cc3)ccc2O[C@@H]1CN(C)S(=O)(=O)c1ccc(Cl)cc1 the results were T cruzi HTS 67* and INS-1E ATP HTS -5.
For COc1ccc(/C=N/NC(=O)c2ccccc2O)cc1OC the results were A1 apoptosis 2 1, T cruzi HTS -9 and INS-1E ATP HTS -28.
Cc1noc(C)c1S(=O)(=O)Nc1ccc2c(c1)C(=O)N([C@@H](C)CO)C[C@H](C)[C@@H](CN(C)Cc1ccc(Cl)c(Cl)c1)O2 was read as A1 apoptosis 2 1, T cruzi HTS 66* and INS-1E ATP HTS -15.
COc1ccc(S(=O)(=O)N(C)C[C@H]2Oc3ccc(NS(=O)(=O)c4ccc(C)cc4)cc3C(=O)N([C@@H](C)CO)C[C@H]2C)cc1 was read as T cruzi HTS 13 and INS-1E ATP HTS 0.

From PubChem
